The subject of assay [1] is Canis familiaris. In words: Change in heart rate (beats/min) in anesthetized dog. The assay is classed as functional, Canis lupus familiaris. The essentials:
(§1)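 Adult mongrel dogs of either sex, induced with sodium methohexital and maintained on methoxyflurane, breathing spontaneously at 37 ± 1 °C. The right atrium was electrically paced, and the pacer was switched off periodically to obtain spontaneous rate. Dose was 3.1 mg/kg iv via the femoral vein. Catheter-tip transducers recorded aortic and LV pressure; LV dP/dt max indexed contractility. BP and rate were taken at the time of maximal % change in dP/dt max. 1–4 dogs were used per compound.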

The subject of assay [2] is Canis familiaris. In words: Inotropic change in blood pressure (systolic/diastolic mmHg) in anesthetized dog; -6/-22. The assay is classed as functional, organism-based. The conditions noted are these: Canis lupus familiaris; Artery. The method in brief:
as §1

Assay [3] relates to Canis familiaris. In words: Evaluated for dP/dt max in anesthetized dogs. The assay is classed as functional, Canis lupus familiaris. The method in brief:
as §1

The target of another assay is Phosphodiesterase 4 (Homo sapiens, UniProt P27815+Q08499+Q07343+Q08493). The conditions noted are these: Oryctolagus cuniculus; Kidney.
The nature of assay [4]: Inhibition of cAMP phosphodiesterase preparation from rabbit lung at a substrate concentration of 0.14 uM.
For assay [5], the system named is Canis familiaris. In words: Inotropic change in blood pressure (systolic/diastolic mmHg) in anesthetized dog; 2/-5. The assay is classed as functional, organism-based. The settings on record: Canis lupus familiaris; Artery. The method in brief: as §1
In assay [6] the test system is Canis familiaris. In words: Inotropic change in blood pressure (systolic/diastolic mmHg) in anesthetized dog; 0/-6. The assay is classed as functional, Canis lupus familiaris, Artery. The essentials:
as §1

The test system of assay [7] is Canis familiaris. In words: Inotropic change in blood pressure (systolic/diastolic mmHg) in anesthetized dog; 6/-19. The settings on record: Canis lupus familiaris; Artery. The assay is classed as functional, organism-based. The essentials:
as §1

In assay [8] the test system is Canis familiaris. In words: Inotropic change in blood pressure (systolic/diastolic mmHg) in anesthetized dog; -8/-25. Format: functional, organism-based. The conditions noted are these: Canis lupus familiaris; Artery. The essentials:
as §1

Assay [9] deals with Canis familiaris. In words: Inotropic change in blood pressure (systolic/diastolic mmHg) in anesthetized dog; -4/-9. The conditions noted are these: Canis lupus familiaris; Artery. The assay is classed as functional, organism-based. The method in brief:
as §1

The source made the active and inactive calls. No cut-off for these calls is given here. Where only a bound is given, the exact number is not on record here.

As for `CCNc1ncnc2c1nc(SCc1ccccc1)n2[C@@H]1O[C@@H]2COP(=O)(O)O[C@H]2[C@H]1O`, the values for the Change in the assay on Canis familiaris [1] and with Canis familiaris [3] were 10 beats/min and 80%, respectively. The Change result in the assay on Canis familiaris [2] was “inactive”. This molecule gave a Hydrolysis on Phosphodiesterase 4 of under 0.05. Also, in [4], the I50 stood at 2.5 µM.
In the case of `CCCCNc1ncnc2c1nc(SCc1ccccc1)n2[C@@H]1O[C@@H]2COP(=O)(O)O[C@H]2[C@H]1O`, the Change in the assay with Canis familiaris [1] came out at 0 beats/min; in the assay with Canis familiaris [3] it was 84%. Also, the Change entry in the assay with Canis familiaris [5] is “inactive”. The same molecule yielded a Hydrolysis at Phosphodiesterase 4 of under 0.05. Moreover, the I50 in assay [4] turned out to be 20 µM.
As to `CNc1ncnc2c1nc(SCc1ccccc1)n2[C@@H]1O[C@@H]2COP(=O)(O)O[C@H]2[C@H]1O`, the Change in the assay with Canis familiaris [1] was 0 beats/min; in the assay with Canis familiaris [6], 0%; in the assay on Canis familiaris [3], 71%. At Phosphodiesterase 4, this molecule had a Hydrolysis of under 0.05. For the same molecule, in assay [4], the I50 came to 120 µM.
On to `CCCNc1ncnc2c1nc(SCc1ccccc1)n2[C@@H]1O[C@@H]2COP(=O)(O)O[C@H]2[C@H]1O`, for which the results for the Change in the assay with Canis familiaris [1] and in the assay with Canis familiaris [3] were 24 beats/min and 127%, respectively. Further, in the assay on Canis familiaris [7], the Change entry is “inactive”. The same molecule gave a Hydrolysis at Phosphodiesterase 4 of under 0.05. Further, in assay [4], the I50 turned out to be 3.6 µM.
`Nc1ncnc2c1nc(Sc1ccccc1)n2[C@@H]1O[C@@H]2COP(=O)(O)O[C@H]2[C@H]1O` gave a Hydrolysis at Phosphodiesterase 4 of under 0.05. Moreover, the I50 in assay [4] came to 57 µM.
The matching figures for `CCCCSc1nc2c(N)ncnc2n1[C@@H]1O[C@@H]2COP(=O)(O)O[C@H]2[C@H]1O`: under 0.05 and 25 µM.
With `Nc1ncnc2c1nc(SCc1ccc(F)cc1)n2[C@@H]1O[C@@H]2COP(=O)(O)O[C@H]2[C@H]1O`, the Hydrolysis at Phosphodiesterase 4 is under 0.05. In assay [4], this molecule displayed an I50 of 38 µM.
`CCCCCSc1nc2c(N)ncnc2n1[C@@H]1O[C@@H]2COP(=O)(O)O[C@H]2[C@H]1O` came in with a Hydrolysis at Phosphodiesterase 4 of under 0.05. Also, the I50 in assay [4] was 15 µM.
The matching figures for `O=c1[nH]c2c(Cl)ncnc2n1[C@@H]1O[C@@H]2COP(=O)(O)O[C@H]2[C@H]1O`: under 0.05 and over 400 µM.
The matching figures for `CCCCNc1ncnc2c1ncn2[C@@H]1O[C@@H]2COP(=O)(O)O[C@H]2[C@H]1O`: 0.21 and 33 µM.
`Nc1ncnc2c1nc(SCc1ccc([N+](=O)[O-])cc1)n2[C@@H]1O[C@@H]2COP(=O)(O)O[C@H]2[C@H]1O` showed a Hydrolysis on Phosphodiesterase 4 of under 0.05. The I50 in [4] was determined as 27 µM.
The matching figures for `O=P1(O)OC[C@H]2O[C@@H](n3cnc4c(NCc5ccccc5)ncnc43)[C@H](O)[C@@H]2O1`: 0.3 and 130 µM.
In the case of `CN(C)c1ncnc2c1nc(SCc1ccccc1)n2[C@@H]1O[C@@H]2COP(=O)(O)O[C@H]2[C@H]1O`, the Change was 15 beats/min with Canis familiaris [1] and 61% with Canis familiaris [3]. Moreover, in the assay on Canis familiaris [8], the Change result was “inactive”. Besides, the Hydrolysis at Phosphodiesterase 4 was under 0.05.
`Nc1ncnc2c1nc(SCc1ccccc1)n2[C@@H]1O[C@@H]2COP(=O)(O)O[C@H]2[C@H]1O`: the Hydrolysis at Phosphodiesterase 4 is under 0.05. The I50 in assay [4] amounted to 53 µM.
The molecule `CC(C)Sc1nc2c(N)ncnc2n1[C@@H]1O[C@@H]2COP(=O)(O)O[C@H]2[C@H]1O` displayed a Hydrolysis at Phosphodiesterase 4 of under 0.05. Also, the I50 in assay [4] was found to be 56 µM.
The matching figures for `CSc1ncnc2c1nc(SC)n2[C@@H]1O[C@@H]2COP(=O)(O)O[C@H]2[C@H]1O`: under 0.05 and 50 µM.
`Nc1ncnc2c1nc(O)n2[C@@H]1O[C@@H]2COP(=O)(O)O[C@H]2[C@H]1O` displayed a Hydrolysis at Phosphodiesterase 4 of under 0.05. Besides, the I50 in assay [4] is 150 µM.
As to `CCN(CC)c1ncnc2c1nc(SCc1ccccc1)n2[C@@H]1O[C@@H]2COP(=O)(O)O[C@H]2[C@H]1O`, the Change is on record as 5 beats/min with Canis familiaris [1] and 45% in the assay with Canis familiaris [3]. Moreover, the Change result in the assay with Canis familiaris [9] is “inactive”. Further, the Hydrolysis at Phosphodiesterase 4 is under 0.05. In assay [4], this molecule displayed an I50 of 3.6 µM.
The molecule `O=P1(O)OC[C@H]2O[C@@H](n3c(SCc4ccccc4)nc4c(N5CCCC5)ncnc43)[C@H](O)[C@@H]2O1` gave a Hydrolysis on Phosphodiesterase 4 of under 0.05. The molecule further came in with an I50 in assay [4] of 5 µM.
The matching figures for `Cc1ccc(CSc2nc3c(N)ncnc3n2[C@@H]2O[C@@H]3COP(=O)(O)O[C@H]3[C@H]2O)cc1`: under 0.05 and 13 µM.
The matching figures for `O=P1(O)OC[C@H]2O[C@@H](n3cnc4c(SCc5ccccc5)ncnc43)[C@H](O)[C@@H]2O1`: 0.54 and 25 µM.
The matching figures for `Nc1ncnc2c1nc(S)n2[C@@H]1O[C@@H]2COP(=O)(O)O[C@H]2[C@H]1O`: under 0.05 and 20 µM.
As to `COc1ccc(Sc2nc3c(N)ncnc3n2[C@@H]2O[C@@H]3COP(=O)(O)O[C@H]3[C@H]2O)cc1`, the Hydrolysis on Phosphodiesterase 4 is under 0.05. Moreover, in [4], the I50 turned out to be 48 µM.
The matching figures for `CSc1nc2c(NCc3ccccc3)ncnc2n1[C@@H]1O[C@@H]2COP(=O)(O)O[C@H]2[C@H]1O`: 0.19 and 17 µM.
The molecule `Nc1ncnc2c1nc(SCc1cccc([N+](=O)[O-])c1)n2[C@@H]1O[C@@H]2COP(=O)(O)O[C@H]2[C@H]1O` yielded a Hydrolysis at Phosphodiesterase 4 of under 0.05. Further, the I50 in assay [4] was found to be 25 µM.
In turn, `CCN(CC)c1nc2c(Cl)ncnc2n1[C@@H]1O[C@@H]2COP(=O)(O)O[C@H]2[C@H]1O` registered a Hydrolysis at Phosphodiesterase 4 of 0.1. This molecule registered an I50 in assay [4] of 80 µM.
The matching figures for `O=P1(O)OC[C@H]2O[C@@H](n3cnc4c(Cl)ncnc43)[C@H](O)[C@@H]2O1`: 1.2 and 20 µM.
Take `CCN(CC)c1ncnc2c1ncn2[C@@H]1O[C@@H]2COP(=O)(O)O[C@H]2[C@H]1O`: the Hydrolysis on Phosphodiesterase 4 was determined as 0.09. The same molecule displayed an I50 in [4] of 67 µM.

Source of the values: ChEMBL document CHEMBL1121590, “Synthesis and enzymatic and inotropic activity of some new 8-substituted and 6,8-disubstituted derivatives of adenosine cyclic 3',5'-monophosphate” (J Med Chem, 1980).
